Screens: PubChem, The Scripps Research Institute Molecular Screening Center
Shown are actives, neighbours in structure and some others; about 2% of the full set was active somewhere.
SIAE primary: human SIAE inhibitors, primary screen, biochemical, fluorescence polarization, FP-Rh probe, 1536-well HTS | Sialate O-acetylesterase (Homo sapiens), Q9HAT2 | SIAE FP-Rh probe binding | inhibition, % at 9.66 µM | 370,000 compounds, 0.69% hits;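 active = inhibition above a cutoff: mean of compounds within the control limits plus 3 SD of those, cut at about 17% in these data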
PAD4 FP inh: human PAD4 inhibitors, primary screen, biochemical, fluorescence polarization, 1536-well format; recombinant PAD4, RCA probe fluorescence polarization; inhibition, % at 6.36 µM; 330,000 compounds, 0.41% hits;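 active = percent inhibition above a cutoff equal to the mean of all tested compounds plus 3 SD, cut at about 15% in these data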
ABHD4 inh: ABHD4 inhibitors, primary screen, biochemical, fluorescence polarization, mouse | inhibition, % at 8.92 µM | (Lyso)-N-acylphosphatidylethanolamine lipase (Mus musculus), Q8VD66 | purified mABHD4, FP-Rh probe fluorescence polarization | 370,000 compounds, 0.54% hits;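 active = inhibition exceeding the mean over every tested compound plus 3 SD, cut at about 30% in these data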
Target sequence (Q8VD66 whole entry, looked up): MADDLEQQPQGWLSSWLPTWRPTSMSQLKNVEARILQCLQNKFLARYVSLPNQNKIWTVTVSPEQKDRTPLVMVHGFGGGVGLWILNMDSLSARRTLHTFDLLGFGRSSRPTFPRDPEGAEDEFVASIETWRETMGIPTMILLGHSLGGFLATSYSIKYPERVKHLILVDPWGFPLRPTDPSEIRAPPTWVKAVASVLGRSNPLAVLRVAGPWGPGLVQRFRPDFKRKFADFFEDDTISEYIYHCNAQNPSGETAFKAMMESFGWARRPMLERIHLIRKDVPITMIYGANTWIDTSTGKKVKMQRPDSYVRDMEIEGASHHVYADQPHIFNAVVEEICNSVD
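assay system = mABHD4 protein | compound dosing = single nominal dose of 8.92 µM, 0.89% DMSO final | read-out basis = percent inhibition of probe binding, normalized to plate controls | schedule = Enzyme–compound pre-incubation 45 min, then probe 60 min, both 25 °C | detection = fluorescence polarization, excitation 525 nm, emission 598 nm, BODIPY TMR filters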
TDP2 absorb: human TDP2 enzyme inhibitors, primary screen, biochemical, epi absorbance, recombinant enzyme; T5PNP hydrolysis, p-nitrophenol absorbance 415 nm; inhibition, % at 12.8 µM; 370,000 compounds, 0.34% hits;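 active = inhibition above the mean of all tested compounds plus 3 SD, set per campaign, cut at about 25% in these data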
Target sequence (O95551 whole entry, looked up): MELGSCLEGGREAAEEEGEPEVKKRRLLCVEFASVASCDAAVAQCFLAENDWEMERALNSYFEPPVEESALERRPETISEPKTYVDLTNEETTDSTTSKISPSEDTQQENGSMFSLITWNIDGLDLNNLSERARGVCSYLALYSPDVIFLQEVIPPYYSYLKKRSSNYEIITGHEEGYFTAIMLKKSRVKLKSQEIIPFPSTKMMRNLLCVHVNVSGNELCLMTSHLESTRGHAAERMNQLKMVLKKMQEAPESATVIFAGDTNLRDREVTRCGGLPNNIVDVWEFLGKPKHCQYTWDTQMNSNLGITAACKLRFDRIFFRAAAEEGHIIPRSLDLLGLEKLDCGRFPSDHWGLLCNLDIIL
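Read-out basis: percent inhibition. System: recombinant human TDP2. Buffer or medium: Mg2+-containing Tris-HCl buffer, pH 7.5. Repeats: single replicate. Timing: reaction 2 h, 37 °C. Benchmarks: high control without enzyme, low control DMSO plus TDP2. Probe or stimulus: 5 mM T5PNP. Doses: 12.8 µM only. Measured by: epi absorbance of p-nitrophenol freed from T5PNP by hydrolysis.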
HTRA1 inh: HTRA1 serine protease inhibitors, primary screen, biochemical, fluorescence polarization, HTS. AID 504803, 2011. inhibition, % at 5.96 µM. recombinant HTRA1, FP-rhodamine activity-based probe. 340,000 compounds, 0.5% hits; in the data active = inhibition above about 36%
TCR-CD3 inh: inhibitors of human TCR-CD3 interaction, primary screen, biochemical, fluorescence, TAMRA-labeled TCR probe; T-cell receptor (TCR); inhibition, % at 9.4 µM; 360,000 compounds, 0.37% hits; AID 651800, 2012;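 note: recombinant mutant TCR 2C K166C tagged with TAMRA read by polarization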
BSA TAMRA ctr: compounds interfering with TAMRA-BSA probe, counter-screen for TCR-CD3 interaction inhibitor project, biochemical, fluorescence, TAMRA-labeled BSA; shares compounds with TCR-CD3 inh; TAMRA-labeled BSA probe fluorescence counterscreen; 1,200 compounds, 10% hits; inhibition, % at 9.4 µM; in the data active = inhibition above about 23%
TCR-CD3 inh conf: TCR-CD3 interaction inhibitors, retest, confirmation, biochemical, fluorescence, TAMRA-labeled TCR probe. shares compounds with TCR-CD3 inh. TAMRA-labeled TCR probe fluorescence binding assay. inhibition, % at 9.4 µM. 1,200 compounds, 48% hits
Of the large screens only hits and unclear results are named; the others gave an inactive call (follow-up assays come after a bar, where shown). Cut-off read from the data, not from the text of the source, unless noted: active = inhibition above about 19%; inactive = the rest.

CC(=O)NC(c1cc(Cl)c2ccccc2c1O)C(C)C (centres undefined)	none
C/C=C(/C)C(=O)Nc1cccc(C2=NOC3(C2)C[C@@H](C(N)=O)N(C(=O)c2ccc(OC)cc2)C3)c1 (some centres undefined)	TCR-CD3 inh 37.8 | BSA TAMRA ctr inactive | TCR-CD3 inh conf inactive
NC1=NC(=O)C(=Cc2ccccc2)S1	none (no result: PAD4 FP inh)
CN(C)S(=O)(=O)c1cccc(NC(=O)COC(=O)c2cccc(S(=O)(=O)N3CCc4ccccc4C3)c2)c1	TCR-CD3 inh 42.1 | BSA TAMRA ctr 25.9 | TCR-CD3 inh conf 54.5
Cc1ccc(Cn2cccc2/C=N/NC(=S)Nc2ccc(C)cc2)cc1	none
COc1cccc(OCC(=O)NNC(=O)c2ccc(-c3ccccc3)cc2)c1	none
CN(C)S(=O)(=O)c1cccc(NC(=O)COC(=O)c2cn(-c3ccccc3)nc2-c2ccccc2)c1	TCR-CD3 inh 30.9 | BSA TAMRA ctr inactive | TCR-CD3 inh conf inactive
CCOC(=O)N1CCN(S(=O)(=O)c2ccc(C(=O)N(CCN(CC)CC)c3nc4c(C)cccc4s3)cc2)CC1	none
CCC(Cc1ccccc1)NC(=O)C1CCN(c2nn3c(=O)cc(C)nc3s2)CC1 (centres undefined)	none
Cc1c(NC(=O)c2cccc(NC(=O)Cc3ccccc3F)c2)c(=O)n(-c2ccccc2)n1C	none
Cc1ccc(-c2ccc(/C=N/N3C(=O)C4C5C=CC(CC5)C4C3=O)o2)c([N+](=O)[O-])c1 (centres undefined)	TCR-CD3 inh 22.5 | BSA TAMRA ctr inactive | TCR-CD3 inh conf inactive
FC(F)(F)c1ccccc1NC(=S)OCCN1CCCC12CCC(c1ccccc1)CC2 (centres undefined)	none (no result: PAD4 FP inh, HTRA1 inh, TCR-CD3 inh)
Cc1ccc(S(=O)(=O)N2CCOCC2)cc1NC(=O)c1cc(-c2ccccn2)nc2ccccc12	none
Cc1cc(C)cc(N(CC(=O)Nc2ccc(-c3nc4ccc(C)cc4s3)cc2)S(C)(=O)=O)c1	TCR-CD3 inh 49.0 | BSA TAMRA ctr inactive | TCR-CD3 inh conf 32.4
NC(=O)[C@@H]1CC2(CC(c3cccc(NC(=O)CC(c4ccccc4)c4ccccc4)c3)=NO2)CN1C(=O)c1ccc(Cl)cc1 (some centres undefined)	TCR-CD3 inh 34.6 | BSA TAMRA ctr inactive | TCR-CD3 inh conf 19.7
Cc1onc(-c2ccccc2)c1C(=O)NN=Cc1cc(Cl)cc(Cl)c1O	TCR-CD3 inh 27.3 (no result: PAD4 FP inh, HTRA1 inh) | BSA TAMRA ctr inactive | TCR-CD3 inh conf 33.5
CSCCC(NC(=O)c1ccccc1Cl)C(=O)NNC(=O)c1ccccc1O (centres undefined)	TCR-CD3 inh 29.3 | BSA TAMRA ctr inactive | TCR-CD3 inh conf inactive
Cc1cccc(S(=O)Cc2ccc(C(=O)N3CCN(C(=O)c4ccco4)CC3)o2)c1 (centres undefined)	none
COc1cc2c(cc1OC)C(c1ccccc1F)NCC2 (centres undefined)	none
O=C(NNS(=O)(=O)c1ccccc1[N+](=O)[O-])c1cc2ccccc2cc1O	TCR-CD3 inh 19.6 | BSA TAMRA ctr inactive | TCR-CD3 inh conf inactive
O=C(O)c1cc(O)c2c(c1)[C@@H]([C@H]1c3cc(C(=O)O)cc(O)c3C(=O)c3c(O[C@@H]4O[C@H](CO)[C@@H](O)[C@H](O)[C@H]4O)cccc31)c1cccc(OC3O[C@H](CO)[C@@H](O)[C@H](O)[C@H]3O)c1C2=O (some centres undefined)	SIAE primary 67.6, TCR-CD3 inh 153.1 | BSA TAMRA ctr inactive | TCR-CD3 inh conf 108.7
Cc1nn(CC(=O)NC(=O)NC2CCCC(C)C2C)c(=O)c(C#N)c1C (centres undefined)	TCR-CD3 inh 23.6 | BSA TAMRA ctr inactive | TCR-CD3 inh conf inactive
CCC1(c2ccc(F)cc2)NC(=O)N(CC(=O)N2c3ccccc3NC(=O)C2(C)C)C1=O (centres undefined)	none
Cc1cc(C(=O)C(C)OC(=O)c2ccc(NC(=O)CC#N)cc2)c(C)n1-c1ccc(OC(F)F)cc1 (centres undefined)	TCR-CD3 inh 24.2 | BSA TAMRA ctr inactive | TCR-CD3 inh conf inactive
COC(=O)CSc1nnc(-c2cnccn2)n1C	none
O=C(C=Cc1ccccc1O)c1ccccc1O	none (no result: PAD4 FP inh)
O=C(NC12CC3CC(CC(C3)C1)C2)c1ccc([N+](=O)[O-])o1	none
CC(=O)c1cccc(NC(=O)C2=CN3CCS(=O)(=O)N=C3C=C2)c1	none
Cc1ccc(-c2nn(-c3ccccc3)cc2C(=O)Nc2ccc(C)c(S(=O)(=O)N3CCOCC3)c2)cc1	TCR-CD3 inh 69.2 | BSA TAMRA ctr 29.8 | TCR-CD3 inh conf 60.4
C[C@H]1[C@H](c2ccccc2)OC(O)([C@H](Cc2ccccc2)NC(=O)OC(C)(C)C)CN1C (some centres undefined)	none (no result: PAD4 FP inh, HTRA1 inh, TCR-CD3 inh)
CCOC(=O)C(CC)/C(C)=N\NC(=O)c1ccccc1O (centres undefined)	TCR-CD3 inh 34.8 | BSA TAMRA ctr inactive | TCR-CD3 inh conf 38.1
COc1ccccc1C(=O)NNC(=O)c1ccccc1	none
CN(C)c1ccc(C=c2c3ccccc3n3c2cc(-c2ccc(Cl)cc2)[n+]3C)cc1	none (no result: PAD4 FP inh)
NC(=O)[C@H]1CC2(CC(c3cccc(NC(=O)CC(c4ccccc4)c4ccccc4)c3)=NO2)CN1C(=O)CC(c1ccccc1)c1ccccc1 (some centres undefined)	TCR-CD3 inh 22.3 | BSA TAMRA ctr inactive | TCR-CD3 inh conf inactive
NS(=O)(=O)c1cccc(NC(=O)COC(=O)c2cc(-c3ccc(Cl)cc3)nc3ccccc23)c1	TCR-CD3 inh 81.2 | BSA TAMRA ctr inactive | TCR-CD3 inh conf 35.4
Cc1onc(-c2ccccc2)c1C(=O)N/N=C/c1cccc(O)c1	none
